Measured values: the EternaBench riboswitch data

Test system: MS2 coat protein
Experiment: apparent Kd, MS2 coat protein; higher = weaker binding; RNA-MaP array; FMN 200 µM where present
Outline: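 The apparent Kd is the median of filtered binding-curve fits, one per cluster, to green signal normalised to red-channel RNA signal and control-cluster median Fmax. The clusters were on Illumina sequencing chips, and stalled E. coli RNA polymerase had transcribed the designs on them. Titration used SNAP-549-labelled MS2 coat protein from 0.7 or 1.5 nM, doubling to 3 µM, without and then with constant ligand, in 100 mM Tris-HCl pH 7.5, 80 mM KCl, 4 mM MgCl2, BSA, DTT, yeast tRNA and Tween-20.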

[1] = designed as: ON switch for flavin mononucleotide, no ligand
[2] = ligand present: flavin mononucleotide, designed as: ON switch for flavin mononucleotide
[3] = designed as: OFF switch for flavin mononucleotide, no ligand
[4] = ligand present: flavin mononucleotide, designed as: OFF switch for flavin mononucleotide

Sequence	apparent Kd [1] [nM]	apparent Kd [2] [nM]	apparent Kd [3] [nM]	apparent Kd [4] [nM]
GCGGAGAUACAGAAGGGAUAAGCCCUGGGCUAGUCAGGAUAUGUACGACGCAUCGUACAUGAGGAUCACCCAUGUAGCCGCUUG	322	162		
GCGGGACGUCGAGGAUAUGGGUGUGCGAGUCUUGGCACUGGACAUGAGGAUCACCCAUGUCGCUUCCAGAAGGCGACGUCCCUA	34.8	6.67		
GCGGUUACGGUUGGCACUUAGCGAGAGGAUAUGGUAAGCUGGACAUGAGGAUCACCCAUGUACUAUCAGAAGGCUCGAGCACGC	7.94	9.15		
GCGUAACAUGAGGAUCACCCAUGUACCCGAGAAUUCGGGUCGAGAAGGGUGACCGGUCGUUUGGCACAGGAUAUCGACGUUGUG	19.4	14.5		
GCGUAACAUGAGGAUCACCCAUGUACCCGAGAAUUCGGGUCUAGAAGGGUGACCGGUCGUUUGGCACAGGAUAUAGACGUUGUG	30.7	11.3		
GCGUAUAUAAGAUUUAUAAAACAGUCAGAAGGUGAUAAGACGACAUGAGGAUCACCCAUGUAAUUCAAGGAUAUGAUAAUGCGC	56.3	15.4		
GCGUCACAAUUAGAACCAAUACGAACAUGAGGAUCACCCAUGUAGGAUAUGCUAGAAGUUGAGUUGCAGAAGGACAUUUAUCGC			10.6	9.8
GCGUGUAUAAGAUUUAUAAAACAGUCAGAAGGUGAUAAGACGACAUGAGGAUCACCCAUGUAAUUCAAGGAUAUGAUAAUACGC	53.8	13.3		
GCGUGUCAUGUAGGAUAUGACACAGGAAACUGGUCAGAAGGACAUGAGGAUCACCCAUGUAAAAUGUUCAAGAAUAACGCAUGC			40.6	137
GCGUUACAUGAGGAUCACCCAUGUGAGGAUAUGGUGCGGUACUGUCCUGUCGCGUACUCCAGAAGGCACGGGUG			150	85.3
GCGUUACAUGAGGAUCACCCAUGUGAGGAUAUGGUUCGGUACUGUCCUGUCGCGUACUCCAGAAGGCACGUGUG			47.6	104
GCGUUGAACGAGAAGGCCAAUACAUGAGGAUCACCCAUGUUUAGAUGUUUUGGAGGAUAUCGUACGUAGUCAAAAGAGCAACGC			11.3	10.2
GCGUUGAACGAGAAGGCCAAUACAUGAGGAUCACCCAUGUUUAGAUGUUUUGGAGGAUAUCGUACGUAUUCAAUAUUGCAACGC			10.9	9.94
GCGUUUGUAUCACAUGUAUUACAUGAGGAUCACCCAUGUUACUAGGAUAUGUAUUAGUAUUAUCAACAGAAGGAGUAAGAACGC			17.5	18.3
GCUAAGAGUGUGAGGAUAUGCUGGUCCUUGGAUCAGCAGAAGGCACAUGAGGAUCACCCAUGUGAAAACUUAGC			23.3	89.6
GCUAUUGAUGUAGGAUAUGAUAUAGAAACUAUGUCAGAAGGACAUGAGGAUCACCCAUGUCAAUGGAUGGAGAGAAGAAAUGGC			47.8	59.2
GCUCCGCACUAGAAGGGUGACAUGAGGAUCACCCAUGUGCACUUCCGCUCUUAGCGGAAAGUGCCACAGGAUAUAGUGUGGAGU	31.8	113		
GCUGACGAUGUAGGAUAUCUCGACGAUAAGUCGAGAGAAGGACAUGAGGAUCACCCAUGUAAAACUCCGUCAGCGAGGAAACUC			16.3	17.8
GCUGCAUAGGCAGGAUAUGCAACAAUGAGAUGAAAAUACAUCUCAUUGACAUGAGGAUCACCCAUGUAGAAGGGCCUGUGCAGU			16.3	18.9
GCUGCGUACGUAGGAUAUACAUGAGGAUCACCCAUGUAACUCGGACUCUAAGCGGGUGCGCGCAUGUAGAAGGACGGGCGAGCC			33.3	57.2
GCUGCUAUCGCAGGAUAUUACAUGGGAAAUAAGACAUGAGGAUCACCCAUGUUAAAUAUCGUAAAUAAGAAGGGCGAUAGCAGC	270	475		

Sequence	apparent Kd [1] [nM]	apparent Kd [2] [nM]	apparent Kd [3] [nM]	apparent Kd [4] [nM]
GCUGGACAAGGAUAUACAAUCGUGCUUCGGCACGUAAGGUCACAUGAGGAUCACCCAUGUAGAAGGUGUCCAGC			23.8	157
GCUGGGUAGGCAGGAUAUCCUCGCGCAAACACAUGAGGAUCACCCAUGUACACAAAACGUGAUAUGGAGAAGGGCUGACCCACA	33.2	6.68		
GCUGUCGCAUGAGGAUAUGGUCAGCUUUGCUGACCAGAAGGCAUGUCAAUAGACAUGAGGAUCACCCAUGUAGUAAAGGCGGCU	380	37.8		
GCUGUCGCUUGAGGAUAUGGUCAGCUUUGCUGACCAGAAGGCAUGUCAAUAGACAUGAGGAUCACCCAUGUAGUAAGGGCGGCU	339	122		
GCUUAGUAAGGAUAUUCACCGAUAAACAUGAGGAUCACCCAUGUCAUGUACCGUCGCCCGGAAGAAGGUACAGGCU			49.6	44.9
GCUUGAGCAGGAUAUACAAGCUUGAGCUGAAAAGUUCGAGUACAUGAGGAUCACCCAUGUAGAAGGGUUCGAGU			27.5	32.3
GCUUGUAGAGGAUAUACAAGGGCCCAAGCGGCGAGAGCCGCACAUGAGGAUCACCCAUGUAGAAGGCUACUAUA			192	499
GCUUGUAGAGGAUAUACAAGGGCCUUAGCGGAUAACACCGCACAUGAGGAUCACCCAUGUAGAAGGCUACCACC			16.8	94.1
GGAAAACAUGAGGAUCACCCAUGUGAGGAUAUCGAUGUCCAAUUUAAAGUGCGGGACUCGAGAAGGCACUUGGA			43	30.1
GGAAAAUGAGGAUAUACAUGUUUGAUACCUCUACGCCCGCAACAUGAGGAUCACCCAUGUAGAAGGCAUGAAAA			15.4	44.2
GGAAAGUAAGGAUAUGCGAACAAACAAACAAACAAAAGGGAACAUGAGGAUCACCCAUGUAGAAGGUGCAAACA			46.3	35.9
GGAAAGUGAGGAUAUGCAUAACAAAUACAAAGAGAAACAAAGCAGAAGGCACAUGAGGAUCACCCAUGUAAACA			24.9	25
GGAAAUCAUGUAGGAUAUGCAUGGCGAAGCUACGCAGAAGGACAUGAGGAUCACCCAUGUUAUAGCUACCCAGUUAGGUGGCAA			122	172
GGAAAUCAUGUAGGAUAUGCAUGGCGAAGCUACGCAGAAGGACAUGAGGAUCACCCAUGUUAUAGCUACCCAGUUCGGUGGCAA			133	180
GGAAUAUUUACAGGAUAUGUUUUGUUAAGUCGAGCAGAAGGGUAGAUGUCUUACACGGUUUGUUACAUGAGGAUCACCCAUGUU	114	35.1		
GGACAUCCCACAGGAUAUGCUGGACUUUGUCCAGCAGAAGGGUGAACAUGAGGAUCACCCAUGUAUAGGAUGUCCAUAUUUAAU	963	128		
GGACAUGUACAGAAGGGCAAUUUAUUUAUUGAUUAUUUAGUUCUGUAUUGCAGGAUAUGUAAAACAUGAGGAUCACCCAUGUCC	73.5	56.4		
GGACAUUUACAGAAGGGCAAGCUCGAAAGCGGAGAACGCGAACGAGCUUGCAGGAUAUGUUGAACAUGAGGAUCACCCAUGUCU		7.08		
GGACAUUUACAGAAGGGCAAGUUGGAUCGCGGAUAACGCGAUCCGACUUGCAGGAUAUGUUGAACAUGAGGAUCACCCAUGUCC	12	9.8		
GGACCUCCUGAGGAUAUUGCAUCACCCGACUGAUAAGAAGGCAGAACAUGAGGAUCACCCAUGUGGGUACUCGG			32.3	36.1
GGACGUCACAUCUACAUGAGGAUCACCCAUGUCUCUUGAUAUGAGGAUAUGUAUACGAAUCGUUUAUAGAAGGCAUGGACGUCC	286	312		
